Compound activity (PubChem BioAssay)
TbMetRS inhib: Trypanosoma brucei MetRS inhibition; AID 624268; purified T. brucei MetRS, ATP depletion, Kinase-Glo luminescence; inhibition, % at 11.9 µM; 360,000 tested, 0.4% active;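 active = inhibition above a per-plate cutoff of the control wells' mean inhibition plus 3 SD, cut at about 5.5% in these data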
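Dosing: 11.9 µM single point; system: parasite MetRS enzyme; technique: luminescence of leftover ATP; times: 15 min enzyme-compound preincubation, 2 h reaction, 10 min detection, 25 °C; replicates: each compound tested once; read-out basis: percent inhibition relative to median high and low control wells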
ADAM10 inh: ADAM10 inhibition, QFRET primary screen; 370,000 tested, 0.62% active; inhibition, % at 7 µM; recombinant ADAM10, EDANS/DABCYL FRET peptide cleavage, 3 h; AID 720582;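 active = inhibition above a per-campaign cutoff equal to the mean of compounds falling between control-based bounds plus 3 SD, cut at about 20% in these data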
PLCb3 inh: inhibitors of human phospholipase C beta3. Q01970. Purified PLC-beta3, fluorogenic substrate, fluorescence. inhibition, % at 12.2 µM. 370,000 tested, 0.18% active. AID 720704; in the data active = inhibition above about 11%
ADAM17 inh: inhibits human ADAM17 | inhibition, % at 6.95 µM | AID 720648 | 370,000 tested, 0.83% active | P78536 | recombinant ADAM17, EDANS/DABCYL FRET peptide cleavage;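 active = inhibition above the mean of compounds lying between control limits plus 3 SD, set per campaign, cut at about 8.5% in these data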
Target sequence (P78536 215-824 limits assumed): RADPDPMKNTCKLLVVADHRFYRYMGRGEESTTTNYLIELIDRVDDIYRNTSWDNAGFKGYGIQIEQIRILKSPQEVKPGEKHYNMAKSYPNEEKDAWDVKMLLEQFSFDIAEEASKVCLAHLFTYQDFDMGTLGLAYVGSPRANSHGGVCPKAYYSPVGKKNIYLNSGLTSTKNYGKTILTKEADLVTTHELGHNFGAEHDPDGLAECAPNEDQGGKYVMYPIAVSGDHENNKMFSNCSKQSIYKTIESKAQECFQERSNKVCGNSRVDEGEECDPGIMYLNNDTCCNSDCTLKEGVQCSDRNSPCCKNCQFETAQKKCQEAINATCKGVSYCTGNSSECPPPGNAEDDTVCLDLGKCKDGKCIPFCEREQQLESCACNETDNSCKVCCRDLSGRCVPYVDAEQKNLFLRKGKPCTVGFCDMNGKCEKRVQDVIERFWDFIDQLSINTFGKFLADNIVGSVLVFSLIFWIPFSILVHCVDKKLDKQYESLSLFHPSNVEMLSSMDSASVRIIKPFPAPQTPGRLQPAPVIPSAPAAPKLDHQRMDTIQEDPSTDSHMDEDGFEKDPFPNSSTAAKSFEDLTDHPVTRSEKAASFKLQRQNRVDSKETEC
PLCg1 inh: PLC-gamma1 (human) inhibition, primary screen; P19174; purified PLC-gamma1, fluorogenic substrate, fluorescence; inhibition, % at 12.2 µM; 370,000 tested, 0.84% active; AID 720700; in the data active = inhibition above about 9.5%
Tb MetRS conf: Trypanosoma brucei MetRS inhibition confirmed | shares compounds with TbMetRS inhib | T. brucei MetRS enzyme, luminescence (ATP depletion) | inhibition, % at 11.9 µM | 1,400 tested, 93% active | AID 624412; in the data active = inhibition above about 7%
Jurkat cytotox: counter-screen for T. brucei MetRS inhibitors: Jurkat cell cytotoxicity | shares compounds with TbMetRS inhib | inhibition, % at 8.3 µM | AID 624413 | 1,400 tested, 12% active | Jurkat cells viability, ATP luminescence; in the data active = inhibition above about 15%
TbMetRS FP orth: inhibits T. brucei methionyl tRNA synthetase in orthogonal FP test | inhibition, % at 11.9 µM | 1,400 tested, 44% active | purified T. brucei MetRS, fluorescence polarization | shares compounds with TbMetRS inhib | AID 651607; in the data active = inhibition above about 17%
ADAM10 confirm: human ADAM10 inhibition, confirmation | shares compounds with ADAM10 inh | ADAM10 QFRET peptide cleavage, EDANS fluorescence | inhibition, % at 6.95 µM | 2,100 tested, 1% active | AID 743208;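 active = inhibition above about 20% chosen separately for each screening run, limit read from the data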
ADAM17 counter: inhibits human ADAM17 in ADAM10 exosite counter-screen | shares compounds with ADAM10 inh | ADAM17 QFRET peptide cleavage, EDANS fluorescence | inhibition, % at 6.95 µM | 2,100 tested, 0.5% active;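 active = mean triplicate inhibition above the solvent-only control wells' mean plus 3 SD, cut at about 12% in these data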
Of the large screens only hits and unclear results are named; the others gave an inactive call (follow-up assays come after a bar, where shown); ! = not active in a repeat. Hits are enriched below; roughly 2.3% of the tested compounds scored in any of these assays.

O=C1Nc2ccccc2C1Cc1nc2ccccc2c(=O)n1-c1ccccc1 (stereo unspecified)	TbMetRS inhib 9.1 | Tb MetRS conf 6.2 | Jurkat cytotox inactive | TbMetRS FP orth inactive
CCc1sc(C(=O)N2CCC3(CC2)OCCO3)cc1Br	none
Nc1c(C(=O)NC2CCCC2)c2nc3ccccc3nc2n1CC1CCCO1 (stereo unspecified)	TbMetRS inhib 7.5 | Tb MetRS conf inactive | Jurkat cytotox inactive | TbMetRS FP orth inactive
CCN1C(=O)C(=Cc2ccc(N3CCOCC3)o2)C(=O)N(CC)C1=S	ADAM10 inh 25 | ADAM10 confirm inactive | ADAM17 counter inactive
CCOc1ccccc1OCC(=O)Nc1ccc(Cl)cc1C(=O)c1ccccc1	none
O=C(COc1ccc2ccccc2c1)N1CCN(Cc2c[nH]c3ccccc23)CC1	ADAM17 inh 8.7
CC(Cc1ccccc1)NC(=O)Cc1ccc([N+](=O)[O-])cc1 (stereo unspecified)	PLCg1 inh 9.8
CCN(CC)C(=O)c1ccc(NC(=O)c2ccc(-n3cncn3)c([N+](=O)[O-])c2)cc1	TbMetRS inhib 8.0 | Tb MetRS conf 43 | Jurkat cytotox inactive | TbMetRS FP orth 26
O=C(NCCN1CCC2(CC1)C(=O)NCN2c1ccccc1)c1ccc2ccccc2c1	none (no result: TbMetRS inhib)
NC(=O)c1cn(C2OC(CO)C(O)C2O)c2ncnc(N)c12 (stereo unspecified)	TbMetRS inhib 5.9! | Tb MetRS conf 12 | Jurkat cytotox 97 | TbMetRS FP orth inactive
O=C1C(=O)c2cccc3cccc1c23	none
COc1ccc(Cn2c(N)c(C(=O)NCc3ccco3)c3nc4ccccc4nc32)cc1OC	TbMetRS inhib 8.0 | Tb MetRS conf inactive | Jurkat cytotox inactive | TbMetRS FP orth inactive
CC(NC(=O)OCc1ccccc1)[P+](=O)O (stereo unspecified)	none (no result: TbMetRS inhib)
Nc1ccc(Cc2ccc(N)cc2)cc1	PLCb3 inh 11
Clc1cc(Cl)cc(CN2Cc3ccccc3-n3nncc3C2)c1	none (no result: TbMetRS inhib)
COC(=O)C1=C(c2ccc(F)cc2OCc2ccccc2)C[C@@H]2CC[C@H]1N2C(=O)NC1Cc2ccccc2C1	ADAM17 inh 10
O=C1NCN(c2ccccc2)C12CCN(C(CCc1ccccc1)c1nnnn1-c1ccc3c(c1)OCCO3)CC2 (stereo unspecified)	ADAM10 inh 25, ADAM17 inh 11 | ADAM10 confirm inactive | ADAM17 counter inactive
CSc1ccc(C(=O)C2CCCN(Cc3cc4ccccc4[nH]3)C2)cc1 (stereo unspecified)	TbMetRS inhib 7.1 | Tb MetRS conf 15 | Jurkat cytotox inactive | TbMetRS FP orth inactive
CC1CN=C(NCc2ccccc2Cl)S1 (stereo unspecified)	none
COC(=O)C1=C(c2ccc(F)cc2OCc2ccccc2)C[C@@H]2CC[C@H]1N2C(=O)NCc1ccc(C)cc1	none
Clc1ccc2c(c1)C(OC1CN3CCC1CC3)c1ccccc1CS2 (stereo unspecified)	none
Cc1ccc2nc3c(cc2c1)CC1(C(=O)N(C)C(=O)N(C)C1=O)C1COCCN31 (stereo unspecified)	TbMetRS inhib 7.1 | Tb MetRS conf inactive | Jurkat cytotox inactive | TbMetRS FP orth inactive
Cc1ccc2nc3c(cc2c1)CC1(C(=O)N(C)C(=O)N(C)C1=O)C1CCCCN31 (stereo unspecified)	none
Cc1ccc(C(=O)N[C@@H](C)CN2C3=NC[C@@H](Cc4ccccc4)N3C[C@H]2Cc2ccc(O)cc2)cc1Br	PLCg1 inh 13 (no result: TbMetRS inhib)
Clc1ccc(C(c2ccc(Cl)cc2)n2cc[n+](CC(OCc3ccc(Cl)cc3Cl)c3ccc(Cl)cc3Cl)c2)cc1 (stereo unspecified)	TbMetRS inhib 8.7 | Tb MetRS conf 13 | Jurkat cytotox 82 | TbMetRS FP orth 178
CN1CCN(c2ccc(Cl)cc2N)CC1	none
C=CCN(CC#CCO)Cc1ccc(OC)cc1OC	none (no result: TbMetRS inhib)
Cc1nc2c(=O)n(C)c(=O)nc-2n(C)n1	TbMetRS inhib 30, PLCg1 inh 60 | Tb MetRS conf 22 | Jurkat cytotox 91 | TbMetRS FP orth inactive
COC(=O)C1=C(c2ccc(OC(F)(F)F)cc2)C[C@@H]2CC[C@H]1N2C(=O)NCc1ccco1	none (no result: TbMetRS inhib)
CCCC(=O)N1c2ccc(Cl)cc2C(c2ccccc2)=NCC1C(=O)NC(C)(C)C (stereo unspecified)	none (no result: TbMetRS inhib)
N#Cc1cn(C2OC(CO)C(O)C2O)c2ncnc(N)c12 (stereo unspecified)	none
CSCCC(c1nnnn1C1CCCCC1)N1CCC(n2c(=O)[nH]c3ccccc32)CC1 (stereo unspecified)	none
Cc1ccc(Cl)cc1N1CCN(CCN)CC1	PLCg1 inh 16
COCCCn1c(N)c(C(=O)OCCOC)c2nc3ccccc3nc21	none
Clc1ccc(COC(Cn2ccnc2)c2ccc(Cl)cc2Cl)cc1 (stereo unspecified)	TbMetRS inhib 6.1 | Tb MetRS conf 20 | Jurkat cytotox inactive | TbMetRS FP orth inactive
CCN(CC)C(=O)c1ccc(NC(=O)c2cccc(C(F)(F)F)c2)cc1	none
O=C(COC(=O)c1cccc(O)c1)Nc1ccc(Cl)cc1C(=O)c1ccccc1	ADAM10 inh 23 | ADAM10 confirm inactive | ADAM17 counter inactive
CCn1nc(-c2ccccc2)nc2c(=O)n(C)c(=O)nc1-2	TbMetRS inhib 27 (no result: ADAM10 inh, PLCb3 inh, ADAM17 inh, PLCg1 inh)
O=[N+]([O-])c1ccc(Nc2ccccc2)cc1	none
CCOC(=O)c1c(NS(=O)(=O)c2ccccc2)n(CCCOC)c2nc3ccccc3nc12	TbMetRS inhib 14 | Tb MetRS conf inactive | Jurkat cytotox inactive | TbMetRS FP orth inactive
C=C(C=O)CC1CC(O)[C@]2(C)OC3CC4OC5C[C@]6(C)O[C@]7(C)CCC8OC9C[C@]%10(C)OC%11C(C)=CC(=O)OC%11CC%10OC9C[C@@H](C)C8OC7CC6O[C@]5(C)C/C=C\C4OC3CC2O1 (stereo partly specified)	none (no result: TbMetRS inhib)
CN(C)Cc1c[nH]c2cc([N+](=O)[O-])ccc12	TbMetRS inhib 6.7 | Tb MetRS conf 30 | Jurkat cytotox inactive | TbMetRS FP orth inactive
Cc1cccc(C(C)c2cnc[nH]2)c1C (stereo unspecified)	none (no result: TbMetRS inhib)
CCNC(=O)[C@H]1O[C@@H](n2cnc3c(N)ncnc32)[C@H](O)[C@@H]1O	none
